Data on four compounds can be found in ChEMBL document CHEMBL4813974 (Eur J Med Chem, 2021).

Experiment [1] deals with T1, Neutral ceramidase (Homo sapiens, UniProt Q9NR71). Put plainly: Inhibition of human ASAH2 stably over expressed in human A-375 cell lysate using RBM14C24 fluorogenic substrate measured at 20 uM at pH 7.5 by fluorescence spectrophotometry. Format: subcellular.
Experiment [2] addresses T2, Acid ceramidase (Homo sapiens) (UniProt Q13510).
T2 sequence (whole entry): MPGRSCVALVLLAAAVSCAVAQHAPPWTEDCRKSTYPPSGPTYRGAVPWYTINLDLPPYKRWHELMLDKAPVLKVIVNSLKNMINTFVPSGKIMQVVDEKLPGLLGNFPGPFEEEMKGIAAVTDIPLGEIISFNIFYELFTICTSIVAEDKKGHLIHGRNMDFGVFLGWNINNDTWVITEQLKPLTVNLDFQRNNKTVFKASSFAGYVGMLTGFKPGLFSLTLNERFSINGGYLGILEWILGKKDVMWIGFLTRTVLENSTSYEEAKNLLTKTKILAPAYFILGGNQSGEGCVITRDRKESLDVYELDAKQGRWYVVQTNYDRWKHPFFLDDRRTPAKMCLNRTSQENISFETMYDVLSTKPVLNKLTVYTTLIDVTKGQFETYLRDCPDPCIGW
Briefly: Inhibition of human ASAH1 stably over expressed in human A-375 cell lysate using RBM14C12 fluorogenic substrate measured at 1:1 compound to substrate molar ratio at pH 4.5 by fluorescence spectrophotometry. Format: subcellular.

Experiment [3] concerns the target T2, Acid ceramidase (Homo sapiens). Briefly: Inhibition of human ASAH1 stably over expressed in human A-375 cell lysate using RBM14C12 fluorogenic substrate measured at 40 uM at pH 4.5 by fluorescence spectrophotometry. Format: subcellular. The gist of the method: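 Lysate of doxycycline-induced AC-overexpressing A375 cells (25 μg) in 25 mM sodium acetate pH 4.5, with RBM14C12 (10 μM) and a range of compound concentrations, 3 h at 37 °C. NaIO4/glycine-NaOH pH 10.6 development, fluorescence at 355/460 nm. Mean ± SEM from three to four experiments in triplicate.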

Experiment [4] has as its target T3, Alkaline ceramidase 3 (Mus musculus) (UniProt Q9D099).
T3 sequence (whole entry): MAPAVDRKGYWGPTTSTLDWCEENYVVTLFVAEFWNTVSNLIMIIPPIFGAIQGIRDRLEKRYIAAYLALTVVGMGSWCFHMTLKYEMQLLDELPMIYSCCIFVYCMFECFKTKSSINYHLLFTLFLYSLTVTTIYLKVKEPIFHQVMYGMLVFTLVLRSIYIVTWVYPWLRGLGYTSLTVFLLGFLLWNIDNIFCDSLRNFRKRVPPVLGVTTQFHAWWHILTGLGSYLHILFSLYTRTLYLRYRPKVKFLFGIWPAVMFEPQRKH
Briefly: Inhibition of ACER3 in ASAH2-null mouse embryonic fibroblast lysate using RBM14C16 fluorogenic substrate measured at pH 9 in presence of Ca2+ by fluorescence spectrophotometry. It counts as subcellular. The conditions noted are these: MEF, time 3.0 hrs. In outline: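 Lysate of ASAH2-null MEF (25 μg protein) in 50 mM HEPES, 1 mM CaCl2, pH 9, incubated 3 h at 37 °C with RBM14C16 and test compound. Stopped with MeOH, then NaIO4 in glycine-NaOH pH 10.6, 1 h at 37 °C in dark. Fluorescence read at ex 355/em 460 nm against enzyme-free blanks. Triplicates.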

Experiment [5] addresses T1, Neutral ceramidase. Put plainly: Non-competitive inhibition of recombinant ASAH2 stably over expressed in human A-375 cell lysate using RBM14C24 as substrate. Format: subcellular.
A further experiment concerns the target T4, Alkaline ceramidase 3 (Mus musculus, UniProt Q9D099).
T4 sequence (Q9D099 whole entry): T3 sequence (whole entry)
Put plainly: Non-competitive inhibition of ACER3 in ASAH2-null mouse embryonic fibroblast lysate using RBM14C16 as substrate. Format: subcellular. The gist of the method:
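Kinetics used ASAH2-null MEF lysate (25 μg) in 50 mM HEPES, 1 mM CaCl2, pH 9. RBM14C16 at 5, 10, 20 and 40 μM, with varied inhibitor amounts. Ki taken from the slopes of double-reciprocal regression lines at each inhibitor concentration. Four experiments in triplicate.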

For a further experiment, the target named is T5, Acid ceramidase (Homo sapiens, UniProt Q13510).
T5 sequence (Q13510 whole entry): T2 sequence (whole entry)
Put plainly: (§1) Inhibition of human ASAH1 stably over expressed in human intact A-375 cells using RBM14C12 fluorogenic substrate measured at pH 4.5 by fluorescence spectrophotometry. Format: cell-based. In outline: (§2)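 A375 cells with doxycycline-inducible AC, induced with 1 μg/mL doxycycline for 24 h. Intact cells (2x10^4/well) given RBM14C12 (10 μM) plus compounds in a range of concentrations in DMEM 10% FBS for 3 h at 37 °C. NaIO4 oxidation at pH 10.6, fluorescence at 355/460 nm, normalized to SRB protein. Three experiments in triplicate.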

Experiment [6] concerns the target T3, Alkaline ceramidase 3 (Mus musculus). Put plainly: Inhibition of ACER3 in ASAH2-null intact mouse embryonic fibroblast cell assessed as reduction in sphingosine level incubated for 3 hrs by LC-MS analysis. The conditions noted are these: MEF. In outline:
(§3)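 ASAH2-null MEF seeded at 0.2x10^6 cells/mL, grown 24 h, then given 50 μM compound or vehicle in DMEM 10% FBS for 3 h. Cells washed with PBS, lipids extracted and quantified by LC/MS. Mean ± SD from two experiments with triplicates; unpaired two-tailed t-test versus vehicle.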

For experiment [7] the target is unchanged. Briefly: Inhibition of ACER3 in ASAH2-null intact mouse embryonic fibroblast cell assessed as reduction in sphingomyelin level incubated for 3 hrs by LC-MS analysis. The conditions noted are these: MEF. In outline: as §3
The target is the same in experiment [8]. Put plainly: Inhibition of ACER3 in ASAH2-null intact mouse embryonic fibroblast cell assessed as reduction in glucosylceramide level incubated for 3 hrs by LC-MS analysis. Particulars: MEF. The gist of the method:
as §3

For experiment [9] the target is unchanged. Briefly: Inhibition of ACER3 in ASAH2-null intact mouse embryonic fibroblast cell assessed as increase in total […] incubated for 3 hrs by LC-MS analysis. The conditions noted are these: MEF. In outline:
as §3

Experiment [10] concerns the target Neutral ceramidase (Mus musculus) (UniProt Q9JHE3). Briefly: Inhibition of ASAH2 in wild type mouse intact embryonic fibroblast using RBM14C16 fluorogenic substrate measured at pH 7.5 incubated for 3 hrs by fluorescence spectrophotometry. The conditions noted are these: MEF. The gist of the method:
(§4)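 Intact MEF (ASAH2-null or wild type) seeded at 2x10^4 cells/well 24 h before the assay. Then given RBM14C16 (10 μM) plus a range of compound concentrations, added together, in DMEM 10% FBS for 3 h at 37 °C. Stopped with MeOH, oxidized with NaIO4 at pH 10.6, umbelliferone fluorescence read at 355/460 nm. Normalized to SRB protein; three experiments in triplicate.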

The target of experiment [11] is T3, Alkaline ceramidase 3 (Mus musculus). Briefly: Inhibition of ACER3 in ASAH2-null mouse intact embryonic fibroblast using RBM14C16 fluorogenic substrate measured at pH 9 for 3 hrs by fluorescence spectrophotometry. Particulars: MEF. The gist of the method: as §4
Experiment [12] concerns the target T1, Neutral ceramidase. Briefly: Inhibition of human ASAH2 transiently over expressed in human HT-29 cell lysate using RBM14C24 fluorogenic substrate measured at pH 7.4 by fluorescence spectrophotometry.
Experiment [13] deals with T1, Neutral ceramidase. Put plainly: Inhibition of human ASAH2 transiently over expressed in human HT29 cell lysate using RBM14C24 fluorogenic substrate measured at >40 uM at pH 7.4 by fluorescence spectrophotometry. Particulars: HT-29, dose microM >40.
The target of experiment [14] is T2, Acid ceramidase (Homo sapiens). Described as §1. It counts as cell-based. Particulars: time 3.0 hrs. In outline:
as §2

In experiment [15] the target is T1, Neutral ceramidase. Briefly: Inhibition of human ASAH2 recombinant enzyme using RBM14C16 fluorogenic substrate measured at 5 uM at pH 7.5 by fluorescence spectrophotometry.
Experiment [16] addresses T1, Neutral ceramidase. Put plainly: Inhibition of human ASAH2 recombinant enzyme using RBM14C16 fluorogenic substrate measured at 20:1 substrate to compound molar ratio at pH 7.5 by fluorescence spectrophotometry.

Structures are written as SMILES. Active and inactive are the calls of the source. The rule behind the calls is not given here.

Chain of Neutral ceramidase (Mus musculus) (Q9JHE3 whole entry): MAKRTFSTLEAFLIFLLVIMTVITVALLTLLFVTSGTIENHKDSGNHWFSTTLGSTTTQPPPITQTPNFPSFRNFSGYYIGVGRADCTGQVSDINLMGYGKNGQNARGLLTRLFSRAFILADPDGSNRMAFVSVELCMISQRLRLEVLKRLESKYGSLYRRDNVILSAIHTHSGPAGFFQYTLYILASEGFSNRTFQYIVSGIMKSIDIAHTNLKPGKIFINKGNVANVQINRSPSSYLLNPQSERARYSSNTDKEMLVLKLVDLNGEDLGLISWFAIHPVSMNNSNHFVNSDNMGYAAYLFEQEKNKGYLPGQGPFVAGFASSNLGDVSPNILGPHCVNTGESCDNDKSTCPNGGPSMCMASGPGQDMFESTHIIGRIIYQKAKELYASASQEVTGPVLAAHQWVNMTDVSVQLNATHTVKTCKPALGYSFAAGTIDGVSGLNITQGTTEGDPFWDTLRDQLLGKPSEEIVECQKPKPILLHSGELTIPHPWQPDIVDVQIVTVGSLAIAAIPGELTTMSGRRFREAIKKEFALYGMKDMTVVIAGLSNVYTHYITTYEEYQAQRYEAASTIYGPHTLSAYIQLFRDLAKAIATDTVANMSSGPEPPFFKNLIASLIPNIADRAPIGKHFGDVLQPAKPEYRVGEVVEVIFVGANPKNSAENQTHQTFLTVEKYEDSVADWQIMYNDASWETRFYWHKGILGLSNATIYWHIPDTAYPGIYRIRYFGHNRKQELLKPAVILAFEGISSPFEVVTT
T1 sequence (Q9NR71 whole entry): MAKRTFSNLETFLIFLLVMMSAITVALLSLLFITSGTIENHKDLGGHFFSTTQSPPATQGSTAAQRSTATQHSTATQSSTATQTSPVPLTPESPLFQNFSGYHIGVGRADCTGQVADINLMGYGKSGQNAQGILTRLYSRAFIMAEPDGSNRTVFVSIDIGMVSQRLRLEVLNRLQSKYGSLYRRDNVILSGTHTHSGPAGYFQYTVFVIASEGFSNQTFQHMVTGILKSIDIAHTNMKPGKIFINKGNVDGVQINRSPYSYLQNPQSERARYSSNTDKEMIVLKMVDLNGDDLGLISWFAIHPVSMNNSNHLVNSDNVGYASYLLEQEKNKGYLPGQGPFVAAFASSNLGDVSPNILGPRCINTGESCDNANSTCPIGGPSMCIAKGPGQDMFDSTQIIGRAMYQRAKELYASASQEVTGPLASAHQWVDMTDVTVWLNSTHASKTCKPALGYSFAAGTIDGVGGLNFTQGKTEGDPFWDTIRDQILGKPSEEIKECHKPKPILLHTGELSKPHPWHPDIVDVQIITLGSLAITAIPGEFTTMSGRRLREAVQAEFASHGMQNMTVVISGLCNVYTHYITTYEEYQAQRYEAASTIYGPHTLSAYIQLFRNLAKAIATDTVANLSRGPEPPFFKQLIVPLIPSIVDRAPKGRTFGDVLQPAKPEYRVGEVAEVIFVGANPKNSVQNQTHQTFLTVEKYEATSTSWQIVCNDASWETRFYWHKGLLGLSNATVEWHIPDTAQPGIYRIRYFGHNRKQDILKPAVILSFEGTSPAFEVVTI

As to `CCCCCCCCCCCC/C=C/[C@@H](O)[C@@H](C)NC(=O)c1ccc(OCCCOCOC)cc1`, the inhibition result (at Neutral ceramidase [1]; in [2]; in [6]; in experiment [7]; in experiment [8]) was “inactive” in each case. Further, the inhibition entry in experiment [3], in [10] and in experiment [11] was “Active” each time. Further, the inhibition entry is “Dose-Dependent Effect” in [4], “Dose-Dependent Effect” on Neutral ceramidase [12] and 50% on Neutral ceramidase [13]. Further, the Ki turned out to be 5.4 µM at Neutral ceramidase [5] and 25.5 µM on Alkaline ceramidase 3. For the same compound, the IC50 on Acid ceramidase was above 200 µM. The fold change (FC) in [9] is 1.5.

Take `CCCCCCCCCCCC/C=C/[C@@H](O)[C@@H](C)NC(=O)CCCCCCC`: the inhibition entry in experiment [10] and in experiment [11] was “inactive” in each case.

On to `CCCCCCCCCCCC/C=C/[C@@H](O)[C@@H](C)NC(=O)c1ccc(CCCCCCC)cc1`, for which the inhibition entry (at Neutral ceramidase [1]; in experiment [3]; at Neutral ceramidase [15]; on Neutral ceramidase [16]) was “Active” throughout. Further, the inhibition entry (in experiment [2]; in experiment [14]; in experiment [10]; in experiment [11]; at Neutral ceramidase [12]) was “inactive” each time. Also, at Neutral ceramidase [5], the Ki was 0.8 µM.

With `CCCCCCCCCCCC/C=C/[C@@H](O)[C@@H](C)NC(=O)c1ccc(OCCCCOCOC)cc1`, the inhibition result in [2], in experiment [6], in experiment [7] and in experiment [8] was “inactive” in each case. Moreover, the inhibition result in experiment [4] was “Dose-Dependent Effect”. Besides, the Ki at Alkaline ceramidase 3 stood at 34.4 µM. The compound also displayed an IC50 against Acid ceramidase above 200 µM. The fold change (FC) in experiment [9] turned out to be 1.5. The inhibition entry in experiment [10] and in [11] was “Active” throughout.

Broadly, the inhibition is the share of the control response that was lost under treatment. The term Ki denotes a dissociation constant, usually derived from enzyme kinetics or from competition with a known ligand. As a reminder, the IC50 is the midpoint of a concentration-inhibition curve. High values mean weaker potency in that assay, low ones greater potency in that assay.
